Screening results: PubChem BioAssay, several laboratories
aDG glyco up: alpha-DG glycosylation activation; Pro5-aDG cells, alpha-DG glycosylation AlphaScreen (IIH6); 0% Pro5, 100% B10-LARGE cell signal; activation, % at 10 µM; hit rate 0.22% among 360,000; AID 624168;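 active = activation of at least 8% versus controls, or a plate z-score of at least 8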;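 also: Pro5 are CHO cells carrying HIG-tagged alpha-DG that lacks glycosylation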
T cell HTS: T cell immune modulation candidate; 2C CD8+ T cell-vesicle binding, flow cytometry; hits give low values; response (vesicle binding), % at 7 µM; hit rate 0.068% among 330,000; AID 2052;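 active = response, share of CD8 T cells binding vesicles, and their 90th percentile fluorescence all below set limits, cut at about 80% in these data, passing the limit was not always enough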;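 also: values below 100% mean blocked vesicle binding to the CD8+ T cells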
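Also added: QL9-peptide-loaded Drosophila micro-vesicles bearing Ld, ICAM-1 and B7-1; Test system: purified 2C TCR transgenic mouse naive CD8+ T cells; Measured by: cytometric PE anti-B7-1 and Alexa647 anti-CD8 signals after 1% paraformaldehyde fixation; Timing: binding step 1.5 h, 37 °C, antibody labelling 20 min, ice.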
Rce1 inhib: yeast Ras-converting enzyme inhibition | Q03530 | yeast membranes, quenched prenylated peptide cleavage fluorescence | calls only | hit rate 0.27% among 290,000 | AID 2563;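 active = fall in fluorescence gain of 50% or more versus controls, with final raw signal at or below 3038400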;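 also: plate controls were neutral control wells for no effect and wells lacking membranes for full effect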
Target sequence (Q03530 whole entry, looked up): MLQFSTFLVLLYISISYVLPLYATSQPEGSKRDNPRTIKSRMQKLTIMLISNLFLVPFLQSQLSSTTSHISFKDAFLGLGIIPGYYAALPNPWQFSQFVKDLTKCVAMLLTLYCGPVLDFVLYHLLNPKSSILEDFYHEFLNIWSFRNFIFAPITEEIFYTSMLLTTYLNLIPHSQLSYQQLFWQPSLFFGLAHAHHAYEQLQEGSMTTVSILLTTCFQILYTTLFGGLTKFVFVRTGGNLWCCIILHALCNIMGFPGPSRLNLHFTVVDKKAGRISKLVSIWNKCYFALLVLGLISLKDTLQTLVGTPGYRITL
PolyA inhibitor: inhibitors of polyadenylation in S. cerevisiae | S. cerevisiae SKY197-pL101 polyadenylation reporter, beta-gal luminescence; efflux-impaired pdr1/pdr3 knockout yeast; score 100 = 6 SD above DMSO | activity score, % at 12 µM | hit rate 0.02% among 300,000 | AID 1875;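 active = lowest replicate activity score at least 50, where 100 means six control SD above control mean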;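 also: yeast exposed to compound for 9 h at 30 °C; higher score means more reporter readthrough which indicates perturbed polyadenylation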
aDG conf: confirmation of alpha dystroglycan glycosylation activators. AID 651671. activation, % at 10 µM (by protocol). shares compounds with aDG glyco up. Pro5-aDG cells, alpha-DG glycosylation, IIH6 AlphaLISA; scaled to LARGE-overexpressing B10 cells as 100%. hit rate 17% among 600;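 active = activation of at least 7% in one or more replicates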;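 also: cells exposed to compound for two days before detection; 0% = DMSO-treated Pro5 cells and 100% = DMSO-treated B10-LARGE cells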
Numbers without * were called inactive; i = inactive; ? = inconclusive; . = not tested or not shown. Shown are actives, neighbours in structure and some others; about 0.51% of the full set was active somewhere.

SMILES | aDG glyco up | T cell HTS | Rce1 inhib | PolyA inhibitor | aDG conf
O=C1C(Cl)=C(NCCCO)C(=O)c2ccccc21 | 8.7* | 180 | i | -10 | 3.2*
COc1cc(C(O)c2nc(-c3cccc(C(C)C)c3)cs2)ccc1F (centres undefined) | 1 | . | . | . | .
c1ccc2oc(NC3=NCN(C4CCCCC4)CN3)nc2c1 | 0 | 528 | i | 3 | .
Cc1ccc(S(=O)(=O)N[C@H](C(=O)OCC(=O)NC(=O)c2cccn2C)C(C)C)cc1 | 3.6* | . | . | . | 1
CCCCNC(=O)c1ccc(N2CCOCC2)c(NS(=O)(=O)c2ccc(OC)cc2)c1 | 0 | 304 | i | 13 | .
COCCCn1cn[nH]c1=S | 6.3* | 348 | i | 13 | 3
CCc1nc(CN2CCCC(C(=O)c3ccc4c5c(cccc35)CC4)C2)c(C)[nH]1 (centres undefined) | 7.3* | 213 | i | 3 | -1
CCOC(=O)C(=CNc1cc(C)nn1-c1ccc(C)cc1)C(=O)OCC | 4.7* | 970 | i | 4 | 1
Cc1ccc(OCCCCNC2CCCCC2)c(C)c1 | 6.9* | 246 | i | -6 | 1
C[C@@H]1COc2cc(N3CC[C@H](O)C3)ccc2S(=O)(=O)N1 | 0 | . | . | . | .
COCCNc1nc(NCc2ccc(C(C)C)cc2)c2sccc2n1 | 7.3* | . | . | . | 3
C[C@@H]1CCCCO[C@H](CN(C)Cc2ccc(C(F)(F)F)cc2)[C@@H](C)CN([C@H](C)CO)C(=O)c2cc(NS(=O)(=O)c3cn(C)cn3)ccc2O1 | 0 | . | . | . | .
Cc1cc(-c2csc(NC(=O)c3ccc(S(=O)(=O)N(C)C)cc3)n2)c(C)n1-c1ccccc1 | 9.4* | 157 | i | 2 | -1
CC(CCCC(C)(C)O)NC(=O)c1cc(COc2ccc3ncccc3c2)on1 (centres undefined) | 1 | 183 | i | 0 | .
COc1cc(-c2nnc(COc3ccc(Cl)cc3C)o2)cc(OC)c1OC | 6.8* | 152 | i | -3 | 1
COc1cccc(N2CCN(c3ccc([N+](=O)[O-])cn3)CC2)c1 | 3.4* | 278 | i | 1 | 0
Cc1cc2nc(C(C)(C)C)c(Cc3ccsc3)n2c(C)c1Br | 0 | . | . | . | .
Cc1cccc(C)c1NC(=O)CN1CCN(C(=O)c2cc(C3CC3)nn2-c2ccccc2)CC1 | 0 | . | . | . | .
Cc1ccc(NC(=O)Cc2nn(C)c(=O)c3ccccc23)cc1F | 10* | 162 | i | 10 | 2
Cc1ccccc1Cn1c(O)c(N=NC(=S)Nc2ccccc2F)c2ccccc21 | 0 | 206 | i | 11 | .
O=C(NCc1cccc(Cl)c1)c1cc(COc2ccc3ncccc3c2)on1 | 10* | 199 | i | 5 | 5
COC(=O)[C@@]1(Sc2ccc(C)cc2)CC(=O)N(C(=O)/C=C/c2ccccc2)[C@@H]1c1ccccc1 | 0 | . | . | . | .
CC1CCCC(C)N1C(=O)CSc1nnnn1Cc1ccccc1 (centres undefined) | 5.6* | 470 | i | -11 | -1
COCC1CCCCN1C(=O)c1cc(COc2ccc3ncccc3c2)on1 (centres undefined) | 2 | 330 | i | 7 | .
Cc1ccc2c(c1)cc(C(=O)N[C@@H](Cc1ccccc1)C(=O)O)n2C | 0 | 207 | i | 2 | .
SMILES | aDG glyco up | T cell HTS | Rce1 inhib | PolyA inhibitor | aDG conf
O=C(Cc1cccs1)N/N=C\c1ccc([N+](=O)[O-])s1 | 13* | 668 | i | -10 | 3.9*
CCCCCNCC(=O)Nc1cccc(C(=O)Nc2cccc(C(F)(F)F)c2)c1 | 16* | 222 | i | 23 | 10*
COc1ccc(NC2c3ccccc3C(=O)N2c2cccnc2)cc1 (centres undefined) | 0 | 224 | i | ? | .
Cc1nc(CCNC(=O)Cc2ccc(Cl)cc2)cs1 | 8.7* | 369 | i | -5 | 1
COCOCCn1cc(CN2CCS(=O)(=O)N(Cc3ccc(-c4ccc(OC)nc4)cc3)C(C(C)C)C2=O)nn1 (centres undefined) | 0 | . | . | . | .
Cc1nc(NC(C)c2ccccc2)c2oc3ccccc3c2n1 (centres undefined) | 6.7* | 323 | i | -2 | 0
CCNC(=O)Nc1cc(S(=O)(=O)Nc2ccc(OC)cc2)ccc1N1CCOCC1 | 4.9* | 240 | . | . | -1
CCCN(CC(=O)Nc1cc(Cl)cc(Cl)c1)CC(=O)Nc1ccc(F)c(F)c1F | 5.9* | 199 | i | 2 | 0
CCN1CCc2c(sc(NC(=O)c3ccc(S(=O)(=O)N4CC(C)OC(C)C4)cc3)c2C(N)=O)C1 (centres undefined) | 17* | 234 | i | -19 | 3
Cc1onc(-c2ccccc2)c1C(=O)N/N=C/c1ccc([N+](=O)[O-])s1 | 6.0* | 790 | i | 0 | 3
COc1ccc(C)cc1NC(=O)c1nn(-c2ccccc2)cc1OC | 2.5* | 136 | i | -22 | 2
CC(=O)Nc1nc(CC(=O)c2ccccc2)cs1 | 8.4* | 372 | i | -18 | 1
CC(C)(O)/C=C/C[C@](C)(O)C1CC[C@]2(C)C1[C@H](O[C@H]1O[C@@H](CO)[C@H](O)[C@@H](O)[C@@H]1O)CC1[C@@]3(C)CC[C@H](O)C(C)(C)C3[C@@H](O)C[C@]12C (some centres undefined) | 0 | 492 | . | . | .
CCOC(=O)C(=CNc1cc(OC)ccc1-n1cccc1)C(=O)OCC | 0 | 950 | i | -10 | .
Cc1nc2c(OCc3ccc(C(F)(F)F)cc3)cccn2c1N(C)CC1CC1 | 3 | . | . | . | .
Cc1nc(Nc2ccncc2)c2oc3ccccc3c2n1 | 0 | 559 | i | 6 | .
COc1ccccc1-c1oc2ccccc2c1C#CCCO | 0 | 255 | . | . | .
COc1ccccc1NC(=O)/C(=C\c1cccnc1)NC(=O)c1ccccc1 | 0 | 464 | . | -9 | .
CSc1ncccc1C(=O)N1CCCC(C(=O)c2ccc3ccccc3c2)C1 (centres undefined) | 0 | 103 | i | 3 | .
Cc1ccc2nc(-c3ccc(F)cc3)c(CC3CCCCC3)n2c1 | 8.8* | . | . | . | 0
CC1CCCN(Cc2ccc(OCc3ccccc3)cc2)C1 (centres undefined) | 0 | 148 | i | -8 | .
Cc1cccc(C)c1NC(=O)C(c1ccncc1)N1CCN(C)CC1 (centres undefined) | 9.8* | . | . | . | 0
Cc1ccc(F)cc1CNC(=O)c1cc(COc2ccc3ncccc3c2)on1 | 8.7* | 264 | i | 5 | 3
O=C(CCCSCCCC(=O)NN=Cc1ccccc1)NN=Cc1ccccc1 | 0 | . | . | . | .
CCOC(=O)c1sc2nc(CSc3ccccc3)nc(NCCN(C)C)c2c1C | 8.4* | 406 | i | -7 | 2
COc1ccc2[nH]c3c(N4CCN(Cc5ccc6c(c5)OCO6)CC4)ncnc3c2c1 | 8.3* | 242 | i | -11 | 3
